According to ChEMBL document CHEMBL1127555, “Novel (4-phenylpiperidinyl)- and (4-phenylpiperazinyl)alkyl-spaced esters of 1-phenylcyclopentanecarboxylic acids as potent sigma-selective compounds” (J Med Chem, 1994):

What was measured:
Sigma 2 receptor [1] = assay: The compound was evaluated for affinity at sigma-2 site by inhibition of [3H]1,3-di(2-tolyl)guanidine (DTG) binding in guinea pig brain; set-up: species or system Cavia porcellus
Method in brief: (§1)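 Final [3H]DTG 4 nM with varied test concentrations. Incubation 25 °C for 90 min. PEI-soaked GF/B filtration, scintillation counting. Ki from EBDA/LIGAND, at least three determinations in triplicate.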

[2] = biological target: T1, Muscarinic acetylcholine receptor M2 (Rattus norvegicus) (UniProt P10980); assay: (§2) Binding affinity was measured as selectivity for sigma 1 site over muscarinic (M2) receptor at 10 uM in rat using [3H]QN as radioligand
T1 sequence (whole entry): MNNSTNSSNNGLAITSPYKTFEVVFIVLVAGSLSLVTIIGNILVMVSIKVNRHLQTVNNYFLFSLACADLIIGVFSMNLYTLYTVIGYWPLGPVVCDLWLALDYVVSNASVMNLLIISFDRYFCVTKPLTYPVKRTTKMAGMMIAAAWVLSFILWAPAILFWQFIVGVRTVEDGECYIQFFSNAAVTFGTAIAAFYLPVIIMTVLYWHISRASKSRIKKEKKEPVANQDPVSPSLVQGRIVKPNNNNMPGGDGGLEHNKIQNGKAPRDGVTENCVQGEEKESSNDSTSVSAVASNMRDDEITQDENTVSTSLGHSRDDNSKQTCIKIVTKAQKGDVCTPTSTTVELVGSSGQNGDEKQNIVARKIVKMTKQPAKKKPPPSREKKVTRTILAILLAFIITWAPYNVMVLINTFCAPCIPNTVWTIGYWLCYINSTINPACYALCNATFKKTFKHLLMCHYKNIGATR
Method in brief: (§3)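 Muscarinic binding, M1 in rat cortex with [3H]pirenzepine 0.5 nM and M2 in rat heart with [3H]QNB 0.05 nM.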

[3] = biological target: T2, Muscarinic acetylcholine receptor M1 (Rattus norvegicus, UniProt P08482); assay: Binding affinity was measured as selectivity for sigma-1 site over muscarinic (M1) receptor in rat using [3H]pirenzepine as radioligand
T2 sequence (P08482 whole entry): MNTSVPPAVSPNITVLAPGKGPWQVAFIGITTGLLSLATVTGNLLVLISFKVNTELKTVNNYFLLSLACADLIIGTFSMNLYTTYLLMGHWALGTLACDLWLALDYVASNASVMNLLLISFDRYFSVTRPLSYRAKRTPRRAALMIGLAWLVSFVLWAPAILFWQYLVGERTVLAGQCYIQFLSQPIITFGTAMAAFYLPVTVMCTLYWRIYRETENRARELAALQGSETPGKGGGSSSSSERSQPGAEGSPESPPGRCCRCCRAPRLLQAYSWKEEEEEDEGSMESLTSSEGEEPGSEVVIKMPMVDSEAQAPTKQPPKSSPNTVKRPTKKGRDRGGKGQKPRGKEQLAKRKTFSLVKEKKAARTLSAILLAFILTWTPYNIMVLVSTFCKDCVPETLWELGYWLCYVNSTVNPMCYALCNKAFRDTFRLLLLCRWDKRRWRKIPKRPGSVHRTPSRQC

[4] = biological target: T3, Glutamate NMDA receptor (Rattus norvegicus) (UniProt P35439+Q00959+Q00960+Q00961+Q62645+Q8VHN2+Q9R1M7); assay: Binding affinity was measured as selectivity for sigma-1 site over phencyclidine (PCP) receptor in rat using [3H]TCP as radioligand at 10 uM
[5] = Binding affinity for sigma-1 site over dopamine (D2) receptor in rat using [3H]spiperone as radioligand
[6] = biological target: T3, Glutamate NMDA receptor (Rattus norvegicus); assay: Binding affinity was measured as selectivity for sigma-1 site over N-methyl-D-aspartate (NMDA) receptor in rat using [3H]CGS-19,755 as radioligand at 10 uM
[7] = Binding affinity for sigma-1 site over dopamine receptor D1 in rat using [3H]SCH-23390 as radioligand
[8] = biological target: Opioid receptor (Rattus norvegicus) (UniProt P33533+P34975+P33535); assay: Binding affinity was measured as selectivity for sigma-1 site over opioid receptor in rat using [3H]naloxone as radioligand at 10 uM
Opioid receptor [9] = biological target: T4, Opioid receptor (Rattus norvegicus, UniProt P33533+P34975+P33535); assay: Binding affinity was measured as selectivity for sigma-1 site over opioid receptor in rat using [3H]naloxone as radioligand
[10] = biological target: T5, Muscarinic acetylcholine receptor M2 (Rattus norvegicus, UniProt P10980); assay: as §2; method in brief: as §3
T5 sequence (P10980 whole entry): T1 sequence (whole entry)

Glutamate NMDA receptor [11] = assay: Binding affinity was measured as selectivity for sigma-1 site over phencyclidine (PCP) receptor in rat using [3H]TCP as radioligand
[12] = biological target: T2, Muscarinic acetylcholine receptor M1; assay: Binding affinity was measured as selectivity for sigma-1 site over muscarinic (M1) receptor in rat
[13] = biological target: T5, Muscarinic acetylcholine receptor M2; assay: Binding affinity was measured against muscarinic (M2) receptor at 10 uM in rat using [3H]QN as radioligand
D(1A) dopamine receptor [14] = biological target: T6, D(1A) dopamine receptor (Rattus norvegicus, UniProt P18901); assay: Binding affinity was measured against dopamine receptor D1 in rat using [3H]SCH-23390 as radioligand
D(2) dopamine receptor [15] = biological target: T7, D(2) dopamine receptor (Rattus norvegicus, UniProt P61169); assay: Binding affinity was measured against dopamine (D2) receptor in rat using [3H]spiperone as radioligand
[16] = biological target: T2, Muscarinic acetylcholine receptor M1; assay: Binding affinity was measured against muscarinic (M1) receptor in rat using [3H]pirenzepine as radioligand
Opioid receptor [17] = biological target: T4, Opioid receptor; assay: Binding affinity was measured against opioid receptor in rat using [3H]naloxone as radioligand
Glutamate NMDA receptor [18] = assay: Binding affinity was measured against phencyclidine (PCP) receptor in rat using [3H]TCP as radioligand
Sigma 2 receptor [19] = assay: Affinity at sigma-2 site by inhibition of [3H]1,3-di(2-tolyl)guanidine (DTG) binding in guinea pig brain.; set-up: species or system Cavia porcellus; method in brief: as §1
[20] = biological target: T3, Glutamate NMDA receptor (Rattus norvegicus); assay: Binding affinity was measured against phencyclidine (PCP) receptor in rat using [3H]-TCP as radioligand at 10 uM
[21] = biological target: T3, Glutamate NMDA receptor (Rattus norvegicus); assay: Binding affinity was measured against N-methyl-D-aspartate (NMDA) receptor in rat using [3H]CGS-19,755 as radioligand at 10 uM
D(2) dopamine receptor [22] = biological target: T7, D(2) dopamine receptor; assay: Iodo derivative shows a potent sigma binding ligand, had some affinity for D2 site in rat
D(2) dopamine receptor [23] = biological target: T7, D(2) dopamine receptor; assay: The nitro derivative RLH-033 shows significant selectivity for the [3H]-(=)-PENT site over dopamine 2 in rat using [3H]SCH-23390 as radioligand
D(1A) dopamine receptor [24] = biological target: T6, D(1A) dopamine receptor; assay: The nitro derivative RLH-033 shows significant selectivity for the [3H]-(=)-PENT site over […] in rat using [3H]SCH-23390 as radioligand
[25] = biological target: T2, Muscarinic acetylcholine receptor M1; assay: The nitro derivative RLH-033 shows significant selectivity for the [3H]-(=)-PENT site over muscarinic 1 in rat using [3H]pirenzepine as radioligand
[26] = biological target: T5, Muscarinic acetylcholine receptor M2; assay: The nitro derivative RLH-033 shows significant selectivity for the [3H]-(=)-PENT site over muscarinic 2 in rat using [3H]QN as radioligand

T7 sequence (P61169 whole entry): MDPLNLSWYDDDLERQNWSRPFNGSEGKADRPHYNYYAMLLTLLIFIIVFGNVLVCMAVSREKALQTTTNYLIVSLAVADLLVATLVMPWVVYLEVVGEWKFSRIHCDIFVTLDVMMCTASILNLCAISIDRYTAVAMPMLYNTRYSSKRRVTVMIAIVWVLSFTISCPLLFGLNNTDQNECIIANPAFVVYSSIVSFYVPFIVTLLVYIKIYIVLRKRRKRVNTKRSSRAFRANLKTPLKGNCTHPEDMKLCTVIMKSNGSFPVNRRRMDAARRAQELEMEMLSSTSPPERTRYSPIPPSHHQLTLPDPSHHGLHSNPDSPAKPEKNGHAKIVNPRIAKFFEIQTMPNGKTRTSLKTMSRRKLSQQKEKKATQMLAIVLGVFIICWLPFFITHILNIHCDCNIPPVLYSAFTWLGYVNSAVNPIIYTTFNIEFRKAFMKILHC
T6 sequence (P18901 whole entry): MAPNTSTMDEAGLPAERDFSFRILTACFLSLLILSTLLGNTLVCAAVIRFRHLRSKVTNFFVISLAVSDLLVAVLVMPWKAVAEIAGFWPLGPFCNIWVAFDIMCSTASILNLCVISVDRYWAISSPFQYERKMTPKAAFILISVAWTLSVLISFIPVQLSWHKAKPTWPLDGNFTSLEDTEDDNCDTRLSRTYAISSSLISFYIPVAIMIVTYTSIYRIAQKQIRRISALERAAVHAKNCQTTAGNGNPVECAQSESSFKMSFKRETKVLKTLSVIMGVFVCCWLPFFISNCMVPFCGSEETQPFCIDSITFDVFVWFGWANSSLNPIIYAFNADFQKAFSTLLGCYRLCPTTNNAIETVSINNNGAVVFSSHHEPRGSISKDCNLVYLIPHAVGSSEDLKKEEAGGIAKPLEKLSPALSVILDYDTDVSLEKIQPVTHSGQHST
Sequence of Opioid receptor (Rattus norvegicus) (P33533 whole entry, looked up): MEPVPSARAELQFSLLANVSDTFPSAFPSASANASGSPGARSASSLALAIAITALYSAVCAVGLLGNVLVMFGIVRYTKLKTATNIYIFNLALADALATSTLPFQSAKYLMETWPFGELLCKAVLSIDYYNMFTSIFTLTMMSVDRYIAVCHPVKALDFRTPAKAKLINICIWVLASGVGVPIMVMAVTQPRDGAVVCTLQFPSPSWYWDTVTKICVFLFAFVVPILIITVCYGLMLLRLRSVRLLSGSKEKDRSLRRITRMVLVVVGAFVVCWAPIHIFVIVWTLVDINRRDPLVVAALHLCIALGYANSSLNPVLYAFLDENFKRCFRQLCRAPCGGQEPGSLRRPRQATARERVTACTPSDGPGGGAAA
Sequence of Opioid receptor (Rattus norvegicus) (P33535 whole entry, looked up): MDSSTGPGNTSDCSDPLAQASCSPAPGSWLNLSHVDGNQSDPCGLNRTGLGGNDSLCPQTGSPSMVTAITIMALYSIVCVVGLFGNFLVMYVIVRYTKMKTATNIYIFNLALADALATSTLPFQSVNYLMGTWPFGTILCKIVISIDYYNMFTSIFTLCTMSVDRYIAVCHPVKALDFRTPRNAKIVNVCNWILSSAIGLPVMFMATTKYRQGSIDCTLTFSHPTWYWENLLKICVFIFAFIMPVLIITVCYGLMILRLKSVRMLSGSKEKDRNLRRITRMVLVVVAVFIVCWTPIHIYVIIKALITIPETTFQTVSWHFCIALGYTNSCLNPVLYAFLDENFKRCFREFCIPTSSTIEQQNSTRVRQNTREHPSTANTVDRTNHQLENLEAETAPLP
Sequence of Opioid receptor (Rattus norvegicus) (P34975 whole entry, looked up): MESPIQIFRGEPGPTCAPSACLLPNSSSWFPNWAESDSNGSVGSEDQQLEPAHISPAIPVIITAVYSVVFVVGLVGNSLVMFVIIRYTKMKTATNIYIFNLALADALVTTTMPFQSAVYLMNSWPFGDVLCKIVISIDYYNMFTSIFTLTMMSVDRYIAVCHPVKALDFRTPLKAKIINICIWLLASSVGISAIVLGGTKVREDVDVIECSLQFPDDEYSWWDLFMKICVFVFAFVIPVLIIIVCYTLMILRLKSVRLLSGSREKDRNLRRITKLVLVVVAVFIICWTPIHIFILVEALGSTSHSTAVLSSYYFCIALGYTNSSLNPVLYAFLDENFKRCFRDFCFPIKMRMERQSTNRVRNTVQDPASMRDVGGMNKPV

## O=C(OCCCN1CCC(c2ccccc2)CC1)C1(c2ccc([N+](=O)[O-])cc2)CCCC1
Sigma 2 receptor [1]
  Ki: 0.88 nM

## O=C(OCCN1CCC(c2ccccc2)CC1)C1(c2ccccc2)CCCC1
[2]
  inhibition: 20%
[3]
  Ki: 170 nM
[4]
  inhibition: 8%
Sigma 2 receptor [1]
  Ki: 52.3 nM
[5]
  Ki: 1100 nM
[6]
  inhibition: 15%
[7]
  Ki: 4.9 µM
[8]
  inhibition: 63%

## Cc1ccccc1NC(=N)Nc1ccccc1C
Opioid receptor [9]
  Ki: 3.95 µM
[10]
  Ki: 2960 nM
Glutamate NMDA receptor [11]
  Ki: 6.69 µM
[5]
  Ki: > 5000 nM
[12]
  Ki: 744 nM
[6]
  inhibition: 0%
[7]
  Ki: > 5 µM

## O=C(OCCCN1CCC(c2ccccc2)CC1)C1(c2ccc(I)cc2)CCCC1
Sigma 2 receptor [1]
  Ki: 6.49 nM

## O=C(OCCCN1CCC(c2ccccc2)CC1)C1(c2ccc(Cl)cc2)CCCC1
Sigma 2 receptor [1]
  Ki: 4.41 nM

## O=C(OCCCCCCN1CCC(c2ccccc2)CC1)C1(c2ccccc2)CCCC1
Sigma 2 receptor [1]
  Ki: 1.88 nM

## COc1ccc(C2(C(=O)OCCCN3CCC(c4ccccc4)CC3)CCCC2)cc1
Sigma 2 receptor [1]
  Ki: 1.71 nM
[5]
  Ki: 1000 nM
[7]
  Ki: 6 µM

## CC(C)=CCN1CC[C@]2(C)c3cc(O)ccc3C[C@H]1[C@H]2C (single isomer, unassigned) [(+)-PENTAZOCINE]
[13]
  Ki: 525 nM
D(1A) dopamine receptor [14]
  Ki: > 5000 nM
D(2) dopamine receptor [15]
  Ki: > 5000 nM
[16]
  Ki: 225 nM
Opioid receptor [17]
  Ki: 651 nM
Glutamate NMDA receptor [18]
  Ki: 4.19 µM

## O=C(OCCN1CCC(c2ccccc2)CC1)C1(c2ccc(Cl)cc2)CCCC1
Sigma 2 receptor [1]
  Ki: 23.9 nM

## O=C(OCCCCCN1CCC(c2ccccc2)CC1)C1(c2ccccc2)CCCC1
Sigma 2 receptor [1]
  Ki: 1.05 nM

## N#Cc1ccc(C2(C(=O)OCCN3CCC(c4ccccc4)CC3)CCCC2)cc1
Sigma 2 receptor [1]
  Ki: 26.8 nM
[5]
  Ki: 195 nM
[7]
  Ki: > 1 µM

## CCN(CC)CCOC(=O)C1(c2ccccc2)CCCC1
Sigma 2 receptor [19]
  Ki: 658 nM
[20]
  inhibition: 11%
D(1A) dopamine receptor [14]
  Ki: > 1000 nM
D(2) dopamine receptor [15]
  Ki: > 500 nM
[21]
  inhibition: 19%

## O=C(OCCN1CCN(c2ccccc2)CC1)C1(c2ccc([N+](=O)[O-])cc2)CCCC1
[4]
  inhibition: 10%
Sigma 2 receptor [1]
  Ki: 30.3 nM
[5]
  Ki: 500 nM
[6]
  inhibition: 19%
[7]
  Ki: 1 µM
[8]
  inhibition: 25%

## COc1ccc(C2(C(=O)OCCN3CCC(c4ccccc4)CC3)CCCC2)cc1
Sigma 2 receptor [1]
  Ki: 31.8 nM

## O=C(OCCN1CCN(c2ccccc2)CC1)C1(c2ccc(Cl)cc2)CCCC1
Sigma 2 receptor [1]
  Ki: 763 nM

## O=C(OCCN1CCC(c2ccccc2)CC1)C1(c2ccc(I)cc2)CCCC1
D(2) dopamine receptor [22]
  Ki: 55 nM
[4]
  inhibition: 8%
Sigma 2 receptor [1]
  Ki: 52 nM
[7]
  Ki: > 1 µM
[8]
  inhibition: 25%

## O=C(CCCN1CCC(O)(c2ccc(Cl)cc2)CC1)c1ccc(F)cc1
[21]
  inhibition: 25%

## COc1ccc2c(c1)[C@]13CCCC[C@@H]1[C@H](C2)N(C)CC3 [DEXTROMETHORPHAN]
[13]
  Ki: > 10000 nM
[21]
  inhibition: 2%

## O=C(OCCCCN1CCC(c2ccccc2)CC1)C1(c2ccccc2)CCCC1
Sigma 2 receptor [1]
  Ki: 0.69 nM
[5]
  Ki: 470 nM
[7]
  Ki: 3.1 µM

## O=C(OCCCN1CCC(c2ccccc2)CC1)C1(c2ccccc2)CCCC1
[10]
  Ki: 670 nM
Sigma 2 receptor [1]
  Ki: 1.17 nM
[5]
  Ki: 1200 nM
[12]
  Ki: 170 nM
[7]
  Ki: 10 µM

## O=C(OCCN1CCN(c2ccccc2)CC1)C1(c2ccccc2)CCCC1
[2]
  inhibition: 98%
[4]
  inhibition: 1%
Sigma 2 receptor [1]
  Ki: 696 nM
[5]
  Ki: > 500 nM
[12]
  Ki: 1470 nM
[6]
  inhibition: 7%
[8]
  inhibition: 43%

## O=C(OCCN1CCC(c2ccccc2)CC1)C1(c2ccc([N+](=O)[O-])cc2)CCCC1
[10]
  Ki: 1710 nM
D(2) dopamine receptor [23]
  Ki: > 7 µM
[3]
  Ki: 880 nM
D(1A) dopamine receptor [24]
  Ki: > 58 µM
[25]
  Ki: > 17.6 µM
[4]
  inhibition: 7%
Sigma 2 receptor [1]
  Ki: 3.93 nM
[5]
  Ki: 350 nM
[6]
  inhibition: 12%
[7]
  Ki: 2.9 µM
[26]
  Ki: > 34.2 µM
[8]
  inhibition: 42%

## O=C(OCCN1CCN(c2ccccc2)CC1)C1(c2ccc(I)cc2)CCCC1
[4]
  inhibition: 7%
Sigma 2 receptor [1]
  Ki: 293 nM
[5]
  Ki: 215 nM
[7]
  Ki: 0.65 µM
[8]
  inhibition: 25%
